Results as given in paper PMC3819402 (Journal of medicinal chemistry, 2013).
“Also recorded” adds a separate entry of the source. Where two headings read alike, the source gives them in different places. Each block holds one compound with its values, some of them ahead of it.

Columns and labels:
SK BR-3 = assay: In vitro cytotoxicity, SK BR-3; assay type: cell-based; settings: Homo sapiens, SK-BR-3, 96 h, read-out: IC50 (GI50) SK BR-3
Summary of the method: (§1)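 Tumour cell lines were grown in DMEM or RPMI with 10% FBS and penicillin-streptomycin, then plated in twelve-well dishes. Test compound was added 24 h later at various concentrations. After 96 h, viable cells were counted by trypan blue exclusion from duplicate wells.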

RF-1 = assay: In vitro cytotoxicity, RF-1; assay type: cell-based; settings: Homo sapiens, RF1, 96 h, read-out: IC50 (GI50) RF-1
Summary of the method: as §1

N417 = assay: In vitro cytotoxicity, N417; assay type: cell-based; settings: Homo sapiens, N417, 96 h, read-out: IC50 (GI50) N417
Summary of the method: as §1

MES-SA = assay: In vitro cytotoxicity, MES-SA; assay type: cell-based; settings: Homo sapiens, 96 h, read-out: IC50 (GI50) MES-SA
H80 = assay: In vitro cytotoxicity, H80; assay type: cell-based; settings: Homo sapiens, 96 h, read-out: IC50 (GI50) H80
Summary of the method: as §1

NAMALWA = assay: In vitro cytotoxicity, NAMALWA; assay type: cell-based; settings: Homo sapiens, 96 h, read-out: IC50 (GI50) NAMALWA
Summary of the method: as §1

MCF-7 = assay: In vitro cytotoxicity, MCF-7; assay type: cell-based; settings: Homo sapiens, MCF7, 96 h, read-out: IC50 (GI50) MCF-7
Summary of the method: as §1

SK-MEL-28 = assay: In vitro cytotoxicity, SK-MEL-28; assay type: cell-based; settings: Homo sapiens, SK-MEL-28, 96 h, read-out: IC50 (GI50) SK-MEL-28
Summary of the method: as §1

H187 = assay: In vitro cytotoxicity, H187; assay type: cell-based; settings: Homo sapiens, NCI-H187, 96 h, read-out: IC50 (GI50) H187
Summary of the method: as §1

HCT116 = assay: In vitro cytotoxicity, HCT116; assay type: cell-based; settings: Homo sapiens, HCT-116, 96 h, read-out: IC50 (GI50) HCT116
Summary of the method: as §1

MIAPaCa2 = assay: In vitro cytotoxicity, MIAPaCa2; assay type: cell-based; settings: Homo sapiens, MIA PaCa-2, 96 h, read-out: IC50 (GI50) MIAPaCa2
Summary of the method: as §1

RF-48 = assay: In vitro cytotoxicity, RF-48; assay type: cell-based; settings: Homo sapiens, RF48, 96 h, read-out: IC50 (GI50) RF-48
Summary of the method: as §1

DU145 cells [1] = assay: Cell cycle progression by flow cytometry; assay type: cell-based, human; settings: 24 h, propidium iodide
Summary of the method: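 DU145 cells were grown in DMEM with 10% FBS and penicillin-streptomycin, then treated 24 h after plating. Harvest was 24 h after treatment, pooling trypsinised and non-attached cells. Cells were PBS-washed and fixed in ice-cold 70% ethanol for at least 24 h. They were stained with propidium iodide plus RNase A (0.5 mg) for 30 min at 37 °C, run on a FACScan, and analysed for cell-cycle distribution.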

PC3 = assay: In vitro cytotoxicity, PC3; assay type: cell-based; settings: Homo sapiens, PC-3, 96 h, read-out: IC50 (GI50) PC3
Summary of the method: as §1

DU145 cells [2] = assay: PARP cleavage western blot, tumor cells; assay type: cell-based, human; settings: tumor cell line
Summary of the method: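 DU145 cells in 100 mm plates were treated 24 h after plating with DMSO or increasing concentrations of test compound, then collected at set time points. Frozen pellets were lysed in 0.1% Triton X-100 buffer with protease inhibitors. Equal protein was run on 10% SDS-PAGE and moved to nitrocellulose. The blot was probed with anti-PARP antibody and IRDye 800 secondary, then scanned on Odyssey for PARP cleavage.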

DU145 = assay: In vitro cytotoxicity, DU145; assay type: cell-based; settings: Homo sapiens, DU-145, 96 h, read-out: IC50 (GI50) DU145
various tumor cell lines = assay: Cytotoxicity across a wide spectrum of cancer cell lines; assay type: cell-based; settings: Homo sapiens, read-out: IC50 values across tumor cell lines of Table 3
Summary of the method: as §1

[3] = tested on: purified bovine brain tubulin; assay: In vitro tubulin polymerization; assay type: biochemical; settings: 10 μM, 37 °C, absorbance at 340 nm over 40 min
[4] = tested on: BT20 human breast tumor xenograft; assay: Nude mouse xenograft assay
DAUDI = assay: In vitro cytotoxicity, DAUDI; assay type: cell-based; settings: Homo sapiens, 96 h, read-out: IC50 (GI50) DAUDI
Summary of the method: as §1

MIA-PaCa-2 cells = assay: Soft agar assay; assay type: cell-based, human; settings: three weeks of growth
DU145 cells [5] = assay: Fluorescent tubulin staining, mitotic spindle; assay type: cell-based, human; settings: 24 h exposure; 25 nM in Figure 2
normal cell line = assay: PARP cleavage, normal cell line; assay type: cell-based; settings: data not shown
HCT15 = assay: In vitro cytotoxicity, HCT15; assay type: cell-based; settings: Homo sapiens, HCT-15, 96 h, read-out: IC50 (GI50) HCT15
Summary of the method: as §1

LNCAP = assay: In vitro cytotoxicity, LNCAP; assay type: cell-based; settings: Homo sapiens, 96 h, read-out: IC50 (GI50) LNCAP
Summary of the method: as §1

SKOV3 = assay: In vitro cytotoxicity, SKOV3; assay type: cell-based; settings: Homo sapiens, SK-OV-3, 96 h, read-out: IC50 (GI50) SKOV3
Summary of the method: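 Tumour cells grown in DMEM or RPMI with 10% fetal bovine serum and 1 unit/mL penicillin-streptomycin, plated in twelve-well dishes, then dosed 24 h later with test compound at various concentrations. After 96 h, viable cells counted in duplicate wells by trypan blue exclusion.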

[6] = biological target: porcine brain tubulin (vinblastine binding site) (Sus scrofa, UniProt P02550+P02554); assay: Competitive mass spectrometry binding assay, vinblastine site; settings: vinblastine 1.2 μM, no GTP; competitor 0.1–100 μM
tubulin in DU145 cells = assay: In vivo; assay type: cell-based, human; settings: for polymerized versus soluble tubulin in cells: 24 h treatment
T47D = assay: In vitro cytotoxicity, T47D; assay type: cell-based; settings: Homo sapiens, 96 h, read-out: IC50 (GI50) T47D
Summary of the method: as §1

MES-SA / DX5 = assay: Cytotoxicity in multidrug-resistant subline MES-SA/DX5; assay type: cell-based, human; settings: all three pairs of sensitive and drug-resistant cancer cells
[7] = biological target: porcine brain tubulin, preformed microtubules (paclitaxel binding site) (Sus scrofa, UniProt P02550+P02554); assay: Competitive mass spectrometry binding assay, paclitaxel site; settings: paclitaxel 1.2 μM, 1 mM GTP, competitor 0.1–100 μM
HepG2 cells = assay: Cytotoxicity to HepG2; assay type: cell-based; settings: 4 h exposure, Alamar Blue
BT20 = assay: In vitro cytotoxicity, BT20; assay type: cell-based; settings: Homo sapiens, BT-20, 96 h, read-out: IC50 (GI50) BT20
Summary of the method: as §1

MOLT-4 = assay: In vitro cytotoxicity, MOLT-4; assay type: cell-based; settings: Homo sapiens, MOLT-4, 96 h, read-out: IC50 (GI50) MOLT-4
Summary of the method: as §1

SMILES: O=c1cc[nH]c(=S)[nH]1 [2-thiouracil, 2-Thiouracil, reference compound]
LD50 to Caco-2 cells (Caco-2 cells; human, Caco-2, 1 h): > 1000 µM

SMILES: COc1ccc(NS(=O)(=O)/C=C/c2c(OC)cc(OC)cc2OC)cc1 [6i, (E)-N-(4-Methoxyphenyl)-2-(2′,4′,6′-trimethoxyphenyl)ethenesulfonamide]
IC50 (SK BR-3): 50 nM
IC50 (RF-1): 50 nM
IC50 (N417): 50 nM
IC50 (MES-SA): 50 nM
IC50 (H80): 100 nM
IC50 (NAMALWA): 100 nM
IC50 (MCF-7): 50 nM
IC50 (SK-MEL-28): 50 nM

SMILES: COc1cc(OC)c(/C=C/S(=O)(=O)Nc2ccc(OC)c(O)c2)c(OC)c1 [6p, (E)-N-(3-Hydroxy-4-methoxyphenyl)-2-(2′,4′,6′-trimethoxyphenyl)ethenesulfonamide]
IC50 (RF-1): 10 nM
IC50 (N417): 10 nM
IC50 (H187): 10 nM
IC50 (HCT116): 10 nM
IC50 (MIAPaCa2): 10 nM
IC50 (RF-48): 10 nM

SMILES: COc1cc(OC)c(/C=C/S(=O)(=O)Nc2ccc(OC)c(N)c2)c(OC)c1 [6t, (E)-N-(3-Amino-4-methoxyphenyl)-2-(2′,4′,6′-trimethoxyphenyl)ethenesulfonamide]
cell cycle distribution (DU145 cells [1]; 0.005 μM): accumulated in the G2/M phase
cell cycle distribution (DU145 cells [1]; 0.02 μM): a majority of cells showed G2/M arrest
IC50 (PC3): 8 nM
PARP cleavage (DU145 cells [2]): Full length PARP gets cleaved
IC50 (DU145): 8 nM
IC50 (various tumor cell lines): 3 to 10 nM
tubulin polymerization [3]: completely inhibit tubulin polymerization
tumor growth in xenograft ([4]; 20 mg/kg IP every other day, 6 injections, female nude mice): readily inhibited tumor growth
body weight ([4]; 20 mg/kg IP, xenograft study): no body weight loss of more than 10%; also recorded: no reduction in body weight
IC50 (DAUDI): 8 nM
anchorage-independent growth in soft agar (MIA-PaCa-2 cells): inhibition of anchorage-independent growth of tumor cells in a dose dependent manner
effect on microtubule cytoskeleton / mitotic spindle (DU145 cells [5]): complete depolymerization of the microtubule cytoskeleton
IC50 (NAMALWA): 8 nM
PARP cleavage in normal cell line (normal cell line): no PARP cleavage
IC50 (HCT15): 8 nM
IC50 (LNCAP): 8 nM
IC50 (SKOV3): 8 nM
competition with vinblastine binding to tubulin [6]: did not compete
polymerized versus soluble tubulin in cells (tubulin in DU145 cells): concentration-dependent depolymerization of tubulin; also recorded: completely inhibits the polymerization of tubulin
tubulin depolymerization in paclitaxel pre-treated cells (tubulin in DU145 cells; paclitaxel 24 h, then compound 4 h): effective at depolymerizing paclitaxel induced polymerized tubulin
IC50 (T47D): 8 nM
LD50 to Caco-2 cells (Caco-2 cells; one hour incubation, Alamar Blue): >1000 µM
IC50 (SK-MEL-28): 8 nM
resistance factors (MES-SA / DX5): < 2
competition with paclitaxel binding to tubulin [7]: did not compete
LD50 to HepG2 cells (HepG2 cells): >1000 µM
IC50 (BT20): 8 nM
IC50 (MOLT-4): 8 nM

SMILES: COc1cc(OC)c(/C=C/S(=O)(=O)Nc2ccc(OC)c(NCC(=O)O)c2)c(OC)c1 [25a, (E)-2-(2-Methoxy-5-(2-(2′,4′,6′-trimethoxyphenyl)vinylsulfonamido)phenylamino)acetic acid]
tubulin polymerization [3]: completely inhibit tubulin polymerization

SMILES: COc1cc(OC)c(/C=C/S(=O)(=O)Nc2ccc(OC)c(NC(C)(C)C(=O)O)c2)c(OC)c1 [25c, (E)-2-(2-Methoxy-5-(2-(2′,4′,6′-trimethoxyphenyl)vinylsulfonamido)phenylamino)-2-methylpropanoic acid]
IC50 (N417): 30 nM
tubulin polymerization [3]: completely inhibit tubulin polymerization
IC50 (DAUDI): 30 nM
resistance factors (MES-SA / DX5): < 2
IC50 (MOLT-4): 30 nM

SMILES: CC(=O)O[C@H]1C(=O)[C@@]2(C)[C@H]([C@H](OC(=O)c3ccccc3)[C@]3(O)C[C@H](OC(=O)[C@H](O)[C@@H](NC(=O)c4ccccc4)c4ccccc4)C(C)=C1C3(C)C)[C@]1(OC(C)=O)CO[C@@H]1C[C@@H]2O [Paclitaxel, reference compound]
tubulin polymerization [3]: strong increase in turbidity
polymerized versus soluble tubulin in cells (tubulin in DU145 cells): induced a shift from soluble to polymerized tubulin

SMILES: CC(=O)O[C@@]12CO[C@@H]1C[C@H](O)[C@@]1(C)C(=O)[C@H](O)C3=C(C)[C@@H](OC(=O)[C@H](O)[C@@H](NC(=O)OC(C)(C)C)c4ccccc4)C[C@@](O)([C@@H](OC(=O)c4ccccc4)[C@H]21)C3(C)C.O.O.O [docetaxel, reference compound]
competition with paclitaxel binding to tubulin [7]: effectively competed

SMILES: COC(=O)Nc1nc2cc(C(=O)c3cccs3)ccc2[nH]1 [nocodazole, Nocodazole, reference compound]
tubulin polymerization [3]: completely inhibit tubulin polymerization

competition with vinblastine binding to tubulin [6]: effectively competed
SMILES: CC[C@]1(O)C[C@H]2CN(CCc3c([nH]c4ccccc34)[C@@](C(=O)OC)(c3cc4c(cc3OC)N(C=O)[C@H]3[C@@](O)(C(=O)OC)[C@H](OC(C)=O)[C@]5(CC)C=CCN6CC[C@]43[C@@H]65)C2)C1 [vincristine, reference compound]
